Activity calls are given as the source filed them.
How the values were obtained:
[1] = system: Human immunodeficiency virus 1; experiment: Antiviral activity against HIV1 at 1 ug/ml; assay type: functional, organism-based
[2] = system: HCT-116; experiment: Cytotoxicity against human HCT 116 with wild type p53 at 0.009 to 152 uM by MTT assay; assay type: functional
Outline: (§1)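 HCT116 p53+/+ and p53-/- cells grown in McCoy's medium with 2 mM L-glutamine, 1 mM sodium pyruvate, penicillin/streptomycin and 10% FBS at 37 °C, 5% CO2. Seeded at 4 × 10^5 cells/well and left to attach for 24 h. Exposed to 0-78 µg/mL compound for 72 h. MTT added (final 0.25 mg/mL) for 3 h, formazan dissolved in DMSO, A570 read, IC50 by curve fitting.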

[3] = system: HCT-116; experiment: Cytotoxicity against human HCT 116 with wild type p53 at 0.008 to 124 uM by MTT assay; assay type: functional; outline: as §1
[4] = system: HCT-116; experiment: Cytotoxicity against human HCT 116 with wild type p53 at 0.006 to 103 uM by MTT assay; assay type: functional; outline: as §1
[5] = system: HCT-116; experiment: Cytotoxicity against human HCT 116 with null p53 mutant at 0.009 to 152 uM by MTT assay; assay type: functional; outline: as §1
[6] = system: HCT-116; experiment: Cytotoxicity against human HCT 116 with null p53 mutant p53 at 0.008 to 124 uM by MTT assay; assay type: functional; outline: as §1
[7] = system: HCT-116; experiment: Cytotoxicity against human HCT 116 with null p53 mutant at 0.006 to 103 uM by MTT assay; assay type: functional; outline: as §1
[8] = system: Human immunodeficiency virus 1; experiment: Antiviral activity against HIV1 at 10 ug/ml; assay type: functional, organism-based

Measured: Activity

CO[C@@H]1[C@H](O[C@@H]2CO[C@@H](O[C@@H]3[C@@H](O)[C@H](O)CO[C@H]3N3C(=O)/C(=C(O)/C=C/C=C/C=C/C=C/C=C(/C)Cl)C(=O)[C@@H]3CC(N)=O)[C@@H](O)[C@@H]2O)O[C@H](C)[C@H]1O
inactive: all assays above

C/C(Cl)=C/C=C/C=C/C=C/C=C/C(O)=C1\C(=O)[C@H](CC(N)=O)N([C@@H]2OC[C@@H](O)[C@H](O)[C@H]2O)C1=O
inactive: all assays above

C/C(Cl)=C/C=C/C=C/C=C/C=C/C(O)=C1\C(=O)[C@H](CC(N)=O)N([C@@H]2OC[C@@H](O)[C@H](O)[C@H]2O[C@@H]2OC[C@@H](O)[C@@H](O)[C@@H]2O)C1=O
inactive: all assays above

Reference: ChEMBL document CHEMBL1142570, “Aurantosides G, H, and I: three new tetramic acid glycosides from a Papua New Guinea Theonella swinhoei” (J Nat Prod, 2005)
